This note sets out measurements from the M2OR odorant receptor database.

What all share (conditions): stereoisomer not certain
The target in assay [1] is T1, OR8D1 (Homo sapiens) (UniProt Q8WZ84).
T1 sequence (whole entry): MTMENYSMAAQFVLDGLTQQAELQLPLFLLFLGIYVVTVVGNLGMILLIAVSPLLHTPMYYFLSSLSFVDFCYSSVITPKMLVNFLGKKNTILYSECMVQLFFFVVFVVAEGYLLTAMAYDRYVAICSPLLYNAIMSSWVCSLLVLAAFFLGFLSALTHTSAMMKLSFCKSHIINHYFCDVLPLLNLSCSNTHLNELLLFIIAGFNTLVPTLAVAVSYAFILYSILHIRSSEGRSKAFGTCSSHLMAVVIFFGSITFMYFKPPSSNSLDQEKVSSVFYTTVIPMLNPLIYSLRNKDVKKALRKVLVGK
The method in brief: (§1)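 Each receptor–molecule pair is labelled responsive or non-responsive (inactive) according to whether the original authors judged the measured signal statistically different from baseline. The data were taken from the main text and supplementary material of published papers and checked for typos and inconsistencies. Assay methods differed by source, with transient luciferase assays in mammalian cell lines being common.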

The target of assay [2] is T2, OR8B4 (Homo sapiens) (UniProt Q96RC9).
T2 sequence (whole entry): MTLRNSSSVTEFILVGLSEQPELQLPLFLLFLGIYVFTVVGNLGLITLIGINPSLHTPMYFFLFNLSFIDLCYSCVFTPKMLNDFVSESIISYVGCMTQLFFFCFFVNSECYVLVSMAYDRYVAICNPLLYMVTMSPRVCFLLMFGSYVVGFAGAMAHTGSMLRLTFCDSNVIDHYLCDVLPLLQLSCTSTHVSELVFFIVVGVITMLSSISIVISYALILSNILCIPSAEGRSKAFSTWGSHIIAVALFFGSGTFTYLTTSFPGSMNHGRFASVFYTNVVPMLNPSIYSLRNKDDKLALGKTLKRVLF
Put shortly: as §1

Assay [3] addresses T3, OR8B8 (Homo sapiens) (UniProt Q15620).
T3 sequence (whole entry): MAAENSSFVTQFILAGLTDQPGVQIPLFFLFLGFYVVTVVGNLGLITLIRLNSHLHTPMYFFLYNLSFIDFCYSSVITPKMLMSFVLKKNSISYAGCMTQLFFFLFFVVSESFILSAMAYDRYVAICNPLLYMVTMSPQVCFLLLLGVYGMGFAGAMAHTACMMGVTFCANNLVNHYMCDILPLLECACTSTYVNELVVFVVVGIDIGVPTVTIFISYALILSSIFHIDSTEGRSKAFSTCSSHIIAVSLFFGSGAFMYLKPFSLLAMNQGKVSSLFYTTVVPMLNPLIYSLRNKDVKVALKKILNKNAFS
Put shortly: as §1

In assay [4] the test system is T4, OR8B3 H20R Q24R M114I.
T4 sequence (whole entry): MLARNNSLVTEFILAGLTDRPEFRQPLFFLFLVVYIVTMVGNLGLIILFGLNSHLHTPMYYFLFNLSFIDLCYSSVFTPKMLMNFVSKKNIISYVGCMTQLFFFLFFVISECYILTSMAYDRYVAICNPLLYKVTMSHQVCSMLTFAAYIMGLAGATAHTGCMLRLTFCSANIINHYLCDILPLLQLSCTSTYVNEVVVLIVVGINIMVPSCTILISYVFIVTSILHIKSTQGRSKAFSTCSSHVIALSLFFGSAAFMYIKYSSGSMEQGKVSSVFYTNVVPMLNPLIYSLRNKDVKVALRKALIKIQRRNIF
Put shortly: as §1

For assay [5], the system named is T5, OR8B3 H20R Q24R Y113H.
T5 sequence (whole entry): T4 sequence (whole entry) with Y113H, I114M
The method in brief: as §1

Assay [6] deals with T6, OR8B3 H20R Q24R.
T6 sequence (whole entry): T4 sequence (whole entry) with I114M
Put shortly: as §1

The test system of assay [7] is T7, OR8B4.
T7 sequence (whole entry): T2 sequence (whole entry) with E22G
The method in brief: as §1

Assay [8] relates to T8, OR8B8 L101P.
T8 sequence (whole entry): T3 sequence (whole entry) with L101P
Put shortly: as §1

Assay [9] deals with T9, OR8D1 C127G L194P.
T9 sequence (whole entry): T1 sequence (whole entry) with C127G, L194P
The method in brief: as §1

Assay [10] deals with T10, OR8D1 L194P.
T10 sequence (whole entry): T1 sequence (whole entry) with L194P
The method in brief: as §1

Residue numbers refer to the chain shown, from its start.
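Also: active if original authors judged signal statistically different from baseline.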

Take `CCCCCCCC(=O)OCC`: the “odorant receptor agonist call” value in [1] was “inactive”.
In the case of `CCCCCC(S)C(C)CO` (configuration not stated), the “odorant receptor agonist call” value in assay [2], in [3] and in assay [1] was “inactive” in each case.
As to `CSC`, the “odorant receptor agonist call” value in assay [1] is “inactive”.
Turning to `CC(=O)c1c(C)c([N+](=O)[O-])c(C(C)(C)C)c([N+](=O)[O-])c1C`, the “odorant receptor agonist call” value in assay [2], in [3] and in assay [1] was “inactive” each time.
On to `CCCCCCC(=O)[O-].[H+]`, for which, in assay [1], the “odorant receptor agonist call” value is “inactive”.
The same measure, in the same setting: with `CC(=O)c1cnccn1` the entry was “inactive”; with `CCCC(S)CCO` (configuration not stated), “inactive”.
With `CC1=NC(C)C(C)S1` (configuration not stated), the “odorant receptor agonist call” value in [4], in assay [5], in [6], in [2], in [7] and in [3] was “inactive” in each case. In addition, the “odorant receptor agonist call” value in [8], in [1], in assay [9] and in assay [10] was “inactive” each time.
On to `CCC=O`, for which the “odorant receptor agonist call” value in assay [1] was “inactive”.
For the molecule `CC1=C(O)C(=O)OC1C` (configuration not stated), the “odorant receptor agonist call” value in [4], in assay [5], in assay [6], in assay [2], in assay [7] and in assay [3] was “inactive” in each case. The “odorant receptor agonist call” value in assay [8], in assay [9] and in assay [10] was “inactive” each time. Besides, the “odorant receptor agonist call” value in [1] was “active”.
With `C=Cc1ccc(O)c(OC)c1`, the “odorant receptor agonist call” value in assay [1] is “inactive”.
`CC1CCCCCCCCCCCCC(=O)C1` (configuration not stated): the “odorant receptor agonist call” value in [2], in assay [3] and in assay [1] was “inactive” throughout.
As for `COc1nccnc1CC(C)C`, the “odorant receptor agonist call” value in assay [1] was “inactive”.
With `CC(=O)c1ccc(C)cc1`, the “odorant receptor agonist call” value in assay [1] was “inactive”.
As for `CCCCCC(=O)C(C)C(C)=O` (configuration not stated), the “odorant receptor agonist call” value in [2], in assay [3] and in [1] was “inactive” each time.
For the molecule `CC(CO)CS` (configuration not stated), the “odorant receptor agonist call” value in assay [2], in [3] and in [1] was “inactive” each time.
Regarding `CCCCCCC=CC=O`, the “odorant receptor agonist call” value in assay [1] was “inactive”.
Consider `CCCCC(S)C(C)CO` (configuration not stated), for which the “odorant receptor agonist call” value in [2], in assay [3] and in assay [1] was “inactive” each time.
As to `CC1=C(O)C(=O)C(C)O1` (configuration not stated), the “odorant receptor agonist call” value in [4], in [5], in [6], in assay [2], in assay [7] and in assay [3] was “inactive” each time. In addition, the “odorant receptor agonist call” value in assay [8], in [1], in assay [9] and in assay [10] was “inactive” in each case.
For `Cc1ccc(O)cc1`, the “odorant receptor agonist call” value in assay [1] is “inactive”.
On to `CC(=O)C1=NCCS1`, for which the “odorant receptor agonist call” value in [1] is “inactive”.
Turning to `CCCC(S)CCOC(C)=O` (configuration not stated), the “odorant receptor agonist call” value in [4], in assay [5], in [6], in assay [2], in [7] and in assay [3] was “inactive” in each case. The “odorant receptor agonist call” value in assay [8], in assay [1], in assay [9] and in assay [10] was “inactive” throughout.
For `CCC1OC(C)=C(O)C1=O` (configuration not stated), the “odorant receptor agonist call” value in [4], in assay [5], in assay [6], in [2], in [7] and in assay [3] was “inactive” throughout. Besides, the “odorant receptor agonist call” value in assay [8], in assay [1], in assay [9] and in assay [10] was “inactive” in each case.
For the molecule `CC1=CCC(C(C)C)C=C1` (configuration not stated), the “odorant receptor agonist call” value in assay [1] was “inactive”.
`Cc1cnc(C)c(C)n1`: the “odorant receptor agonist call” value in [4], in assay [5], in assay [6], in assay [2], in assay [7] and in assay [3] was “inactive” throughout. The “odorant receptor agonist call” value in assay [8], in assay [1], in assay [9] and in assay [10] was “inactive” throughout.
Regarding `CCC(S)C(C)CO` (configuration not stated), the “odorant receptor agonist call” value in assay [2], in assay [3] and in assay [1] was “inactive” throughout.
For `OCCc1ccccc1`, in [1], the “odorant receptor agonist call” value is “inactive”.
The same measure, in the same setting: then `COc1ccc(C)cc1O`, with “inactive”; and `CCC(C)CCC(=O)[O-]` (configuration not stated), with “inactive”.
As for `CCC1OC(=O)C(O)=C1C` (configuration not stated), the “odorant receptor agonist call” value in assay [4], in [5], in assay [6], in assay [2], in [7] and in [3] was “inactive” in each case. The “odorant receptor agonist call” value in assay [8], in [9] and in assay [10] was “inactive” throughout. Further, the “odorant receptor agonist call” value in assay [1] was “active”.
As to `CCCCCCC=CCCC=O`, the “odorant receptor agonist call” value in assay [4], in assay [5], in assay [6], in assay [2], in assay [7] and in assay [3] was “inactive” in each case. The “odorant receptor agonist call” value in assay [8], in assay [1] and in assay [9] was “inactive” each time.
As for `CC=CC(=O)C(C)CC` (configuration not stated), the “odorant receptor agonist call” value in assay [1] is “inactive”.
Same read-out and setting: with `CSCCC=O` the entry was “inactive”; with `CCCC(O)CC(=O)OCC` (configuration not stated), “inactive”; with `CCCCCCCCCO`, “inactive”.
Consider `C=C(C)C1CC=C(C)CC1` (configuration not stated), for which, in [1], the “odorant receptor agonist call” value is “inactive”.
The same measure, in the same setting: then `CCCC1CCCC(=O)O1` (configuration not stated), with “inactive”.
